The subject of data set [1] is Leishmania donovani. Put plainly: Antimicrobial activity against axenically grown Leishmania donovani amastigotes. The data set is classed as functional, organism-based.
The subject of data set [2] is Leishmania donovani. Put plainly: Antimicrobial activity against SSG-resistant Leishmania donovani 39 amastigote infected in mouse peritoneal macrophages assessed as inhibition of parasite growth after 72 hrs by Giemsa staining method. The data set is classed as functional, organism-based. The note with it: Leishmania donovani, 39, 72 h. The procedure, abridged: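 Mouse peritoneal elicited macrophages were seeded on coverslips at 1 × 10^5 cells per well in DMEM with 10% heat-inactivated FBS and left to attach overnight. They were infected overnight with late-log Ld39 promastigotes (parasite:macrophage 20:1) at 37 °C, 5% CO2, then washed. Compounds were applied for 72 h at 37 °C. Giemsa-stained amastigotes per 100 macrophages gave IC50; N = 1−3.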

In data set [3] the test system is Leishmania donovani. Put plainly: Antimicrobial activity against wild-type Leishmania donovani AG83 promastigote assessed as inhibition of parasite growth after 72 hrs by MTS assay. The data set is classed as functional, organism-based. The conditions noted are these: AG83, 72 h. The procedure, abridged: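 Promastigotes were grown in Schneider's medium pH 6.9 with 10% heat-inactivated FBS at 27 °C, seeded at 1 × 10^5 per well, and exposed to serial concentrations for 72 h at 27 °C. Compounds were in DMSO (≤1% final) or water. MTS:PMS (20:1) was added for 4 h, then OD490 was read.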
For orientation: Tetrazolium assays rely on reduction of a dye to a coloured formazan, in cell work by metabolically active cells.

In data set [4] the test system is Leishmania donovani. Put plainly: Antimicrobial activity against SSG-resistant Leishmania donovani 39 promastigote assessed as inhibition of parasite growth after 72 hrs by MTS assay. The conditions noted are these: Leishmania donovani, 39, 72 h. The data set is classed as functional, organism-based. The procedure, abridged:
(§1)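 Promastigotes were grown in Schneider's medium pH 6.9 with 10% heat-inactivated FBS at 27 °C, seeded at 1 × 10^5 per well, and exposed to serial concentrations for 72 h at 27 °C. Compounds were in DMSO (≤1% final) or water. MTS:PMS (20:1) was added for 4 h, then OD490 was read. Survival was % of untreated control; IC50 = concentration halving OD; N = 1−4.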

Data set [5] concerns Leishmania donovani. Put plainly: Antimicrobial activity against pentamidine-resistant Leishmania donovani AG83PentR50 promastigote assessed as inhibition of parasite growth after 72 hrs by MTS assay. The data set is classed as functional, organism-based. The note with it: AG83PentR50, 72 h. The procedure, abridged: as §1
The nature of data set [6]: Therapeutic index, ratio of IC50 for mouse PEM cells to IC50 for wild-type Leishmania donovani AG83 promastigote. The data set is classed as cell-based. The conditions noted are these: read-out: Ratio IC50. The procedure, abridged: (§2)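 Index is PEM cytotoxicity IC50 over promastigote IC50. For PEM, cells were seeded at 2 × 10^4 per well in supplemented DMEM, given graded doses for 72 h at 37 °C, 5% CO2, and read by MTS survival.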

Data set [7] is described as follows: Therapeutic index, ratio of IC50 for mouse Peritoneal macrophages to IC50 for SSG-resistant Leishmania donovani 39 amastigote infected in mouse peritoneal macrophages. The note with it: read-out: Ratio IC50.
Data set [8] is described as follows: Cytotoxicity against mouse Peritoneal macrophages cells after 72 hrs by MTS assay. The data set is classed as cell-based. The note with it: Peritoneal macrophage cell. The procedure, abridged:
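Primary mouse peritoneal elicited macrophages were seeded at 2 × 10^4 cells per well in DMEM with 10% heat-inactivated FBS. They were exposed to graded doses for 72 h at 37 °C in 5% CO2. Survival was read by MTS/PMS tetrazolium reduction (OD 490 nm) relative to untreated control. The IC50 was the concentration halving OD. Results are mean ± SEM of 1–4 independent experiments.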

Data set [9] can be described thus: Therapeutic index, ratio of IC50 for mouse Peritoneal macrophages to IC50 for SSG-resistant Leishmania donovani 39 promastigote. The note with it: read-out: Ratio IC50. The procedure, abridged: as §2
A further data set deals with RAW264.7. Description: Cytotoxicity against mouse RAW264.7 cells after 72 hrs by MTS assay. The data set is classed as cell-based. The conditions noted are these: RAW264.7, 72 h. The procedure, abridged: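 RAW 264.7 murine macrophage line was plated at 1 × 10^4 cells per well in supplemented DMEM. Cells received a graded compound series for 72 h at 37 °C, 5% CO2, with a maximum of 1% DMSO. Viability was measured by MTS with PMS coupling at OD 490 nm, as percent of untreated control. The IC50 was the concentration reducing OD by half, given as mean ± SEM, N = 1–4.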

Data set [10] in a line: Therapeutic index, ratio of IC50 for mouse Peritoneal macrophages to IC50 for pentamidine-resistant Leishmania donovani AG83PentR50 promastigote. The conditions noted are these: read-out: Ratio IC50. The procedure, abridged: as §2
The test system of data set [11] is Leishmania donovani. Put plainly: Selectivity ratio of IC50 for Leishmania donovani promastigote to IC50 for SSG-resistant Leishmania donovani 39 amastigote infected in mouse peritoneal macrophages. The data set is classed as functional.
For a further data set, the system named is L6. Description: Cytotoxicity against rat L6 cells. The data set is classed as cell-based.
A short description of data set [12]: Therapeutic index, ratio of IC50 for rat L6 cells to IC50 for Leishmania donovani. The data set is classed as cell-based. The note with it: L6 cells (cytotoxicity) versus Leishmania donovani, read-out: Ratio IC50.
Data set [13] deals with Leishmania donovani. Put plainly: Selectivity ratio of IC50 for compound-resistant Leishmania donovani AG83PentR50 promastigote to IC50 for wild-type Leishmania donovani AG83 promastigote. The data set is classed as functional.
The subject of data set [14] is Leishmania donovani. Put plainly: Antimicrobial activity against SSG-resistant Leishmania donovani 39 amastigote infected in mouse peritoneal macrophages assessed as inhibition of parasite growth at 5 uM after 3 days by Giemsa staining method. The data set is classed as functional, organism-based. The procedure, abridged: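 Coverslip-grown peritoneal macrophages were infected 24 h at 37 °C with late-log Ld39 promastigotes (20:1), washed, then exposed to 5 μM compound for 3 days at 37 °C, with a DMSO solvent control. Giemsa staining was scored as percentage of macrophages infected and amastigotes per 100 macrophages.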

For data set [15], the system named is Leishmania donovani. Put plainly: Ratio of isoginkgetin IC50 to compound IC50 for axenically grown Leishmania donovani amastigotes. The data set is classed as functional.

This note sets out measurements from ChEMBL document CHEMBL2169835, “Flavonoid dimers as novel, potent antileishmanial agents” (J Med Chem, 2012).

Activity calls are given as the source filed them. No cut-off for these calls is given here. Where only a bound is given, the exact number is not on record here.

By IC50 is commonly meant the concentration that inhibits the measured activity by half.

As for `COc1ccc(-c2cc(=O)c3c(O)cc(O)c(-c4cc(-c5cc(=O)c6c(O)cc(OC)cc6o5)ccc4OC)c3o2)cc1` [SCIADOPITISIN], 8.2 µM corresponded to half-maximal inhibition with Leishmania donovani [1] (IC50).
Take `NC[C@@H]1O[C@H](O[C@H]2[C@@H](O)[C@H](O[C@@H]3[C@@H](O)[C@H](N)C[C@H](N)[C@H]3O[C@H]3O[C@H](CO)[C@@H](O)[C@H](O)[C@H]3N)O[C@@H]2CO)[C@H](N)[C@@H](O)[C@@H]1O` [PAROMOMYCIN]: the IC50 was 41 µM with Leishmania donovani [2]; 62.6 µM in the data set on Leishmania donovani [3]; 24.5 µM in the data set on Leishmania donovani [4]; 85.5 µM with Leishmania donovani [5]; > 100 µM in [8]; > 100 µM in the data set with RAW264.7. For the same compound, the selectivity ratio was > 1.6 in data set [6], > 2.4 in [7], > 4.1 in data set [9] and > 1.2 in [10].
For sodium stibogluconate, the Ratio IC50 in the data set with Leishmania donovani [11] was found to be 11.
In turn, `O=c1cc(-c2ccc(Oc3c(O)cc(O)c4c(=O)cc(-c5ccc(O)cc5)oc34)cc2)oc2cc(O)cc(O)c12` [LANAROFLAVONE] gave an IC50 in the data set with Leishmania donovani [1] of 7.2 µM.
`COc1cc(O)c2c(=O)cc(-c3ccc(OC)c(-c4c(O)cc(O)c5c(=O)cc(-c6ccc(O)cc6)oc45)c3)oc2c1` [GINKGETIN]: the 50% inhibitory concentration (IC50) in the data set on Leishmania donovani [1] came to 2.8 µM.
The same measure, in the same setting: for `COc1ccc(-c2cc(=O)c3c(O)cc(O)cc3o2)cc1-c1c(O)cc(O)c2c(=O)cc(-c3ccc(O)cc3)oc12` [BILOBETIN] the value was 2.7 µM.
As to `COc1ccc(-c2cc(=O)c3c(O)cc(O)c(-c4cc(-c5cc(=O)c6c(O)cc(O)cc6o5)ccc4OC)c3o2)cc1` [ISOGINKGETIN], the IC50 was 1.9 µM in the data set with Leishmania donovani [1] and 11 µM with L6. For the same compound, the selectivity ratio in data set [12] turned out to be 5.8.
As for `N=C(N)c1ccc(OCCCCCOc2ccc(C(=N)N)cc2)cc1` [PENTAMIDINE], the IC50 with Leishmania donovani [2] is > 30 µM; in the data set with Leishmania donovani [3], 13.9 µM; in the data set with Leishmania donovani [4], 5.3 µM; in the data set on Leishmania donovani [5], 54.8 µM; in [8], 30.4 µM; with RAW264.7 it was 30 µM. Moreover, the “Ratio IC50” value with Leishmania donovani [13] is given as 3.9. Further, the selectivity ratio in data set [6] was 2.2; in [7], < 1; in [9], 5.7; in data set [10], 0.6.
Turning to `C[C@@H]1[C@H](O)[C@@H](C)/C=C/C=C/C=C/C=C/C=C/C=C/C=C/[C@H](O[C@@H]2O[C@H](C)[C@@H](O)[C@H](N)[C@@H]2O)C[C@@H]2O[C@](O)(C[C@@H](O)C[C@@H](O)[C@H](O)CC[C@@H](O)C[C@@H](O)CC(=O)O[C@H]1C)C[C@H](O)[C@H]2C(=O)O` [AMPHOTERICIN B], the IC50 came to 0.062 µM in the data set with Leishmania donovani [2]; 0.09 µM in the data set on Leishmania donovani [3]; 0.095 µM in the data set on Leishmania donovani [4]; 0.051 µM with Leishmania donovani [5]; 7.4 µM in data set [8]; 12 µM in the data set with RAW264.7. The selectivity ratio is 82.2 in data set [6], 119 in data set [7], 77.9 in data set [9] and 145 in [10].
As to `O=c1c(O)c(-c2ccc(O)c(O)c2)oc2cc(O)cc(O)c12` [QUERCETIN], the IC50 in the data set with Leishmania donovani [2] was 6 µM; with Leishmania donovani [3], 103 µM; with Leishmania donovani [4] it was > 100 µM; in the data set on Leishmania donovani [5] it was 69.6 µM; in data set [8], > 100 µM; in the data set with RAW264.7, 95.6 µM. For the same compound, the selectivity ratio in data set [6] is > 1; in data set [7] it was > 16.7; in data set [9], > 1; in data set [10], > 1.4. In the data set with Leishmania donovani [11], the “Ratio IC50” value amounted to 17.
With `O=c1cc(-c2ccc(OCCOCCN(CCOCCOc3ccc(-c4cc(=O)c5ccccc5o4)cc3)Cc3ccncc3)cc2)oc2ccccc12`, the IC50 in the data set with Leishmania donovani [2] was 0.63 µM; in the data set with Leishmania donovani [3], 0.2 µM; with Leishmania donovani [4], 0.21 µM; in the data set with Leishmania donovani [5] it was 0.13 µM; in data set [8] it was > 88 µM; in the data set on RAW264.7 it was > 100 µM. The inhibition result in the data set on Leishmania donovani [14] was “Active”. Further, the selectivity ratio is > 440 in data set [6], > 140 in data set [7], > 419 in data set [9] and > 677 in data set [10]. In the data set with Leishmania donovani [15], the “Ratio IC50” value is 3.
For the compound `O=c1cc(-c2ccc(O)c(O)c2)oc2cc(O)cc(O)c12` [LUTEOLIN], the IC50 in the data set with Leishmania donovani [2] is 7.7 µM; in the data set with Leishmania donovani [3], 114 µM; in the data set on Leishmania donovani [4] it was 89 µM; in the data set on Leishmania donovani [5], 90.9 µM; in data set [8], 77.7 µM; in the data set with RAW264.7, 43.2 µM. The selectivity ratio was determined as 0.7 in data set [6], 10.1 in [7], 0.9 in [9] and 0.9 in data set [10]. Moreover, in the data set with Leishmania donovani [11], the “Ratio IC50” value is on record as 12.
